Test: Inhibition of Rickettsia prowazekii N-terminal His6-tagged methionine aminopeptidase 1 expressed in Escherichia coli DLB3 Rosetta cells at 10 uM using Met-AMC as substrate preincubated for 1 hr followed by 30 mins incubation after substrate addition measured after 90 mins in presence of MnCl2 by fluorescence assay relative to control
Summary of the method: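 Recombinant R. prowazekii MetAP with Mn(II) as the metal cofactor. Met-AMC substrate; release of free AMC is followed by fluorescence (excitation 360 nm, emission 460 nm). Activity is the slope of fluorescence versus time, compared with an uninhibited control.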

`Cc1nnc(C(N)c2ccccc2)o1` (stereo not drawn) and `CC(N)c1nnc(-c2ccccc2)o1` (stereo not drawn) cannot be ordered by inhibition: 5 to 8% for the first, 1 to 32% for the second.

First: Cc1ccc(Sc2ccc(C(=O)O)o2)cc1
Second: Cc1ccc(SCc2ccc(C(=O)O)o2)cc1
The inhibition of the first is higher: 27 to 62% for the first, 4 to 9% for the second.

`COc1cccc(-c2nnc(-c3ccccc3N)[nH]2)c1` and `COc1cccc(-c2nnc(CN)o2)c1` cannot be ordered by inhibition: 1 to 19% for the first, 1 to 33% for the second.

`CCOC(=O)CSc1nnc(-c2ccncc2)[nH]1` and `COC(=O)CSc1n[nH]c(-c2ccncc2)n1` cannot be ordered by inhibition: 1 to 59% for the first, 1 to 39% for the second.

`O=C(O)c1csc(Cc2ccccc2)n1` and `COc1ccccc1-c1cc(C(=O)O)no1` cannot be ordered by inhibition: 1 to 67% for the first, 33 to 48% for the second.

First: CC(=O)c1c(Nc2ccc(F)cc2)oc(C)cc1=O
Second: O=C(O)c1ccc(COc2ccc(F)cc2)o1
The inhibition of the first is higher: 23 to 58% for the first, 10 to 16% for the second.

First: CC(C)Oc1ccc(CCSc2nnc(N)[nH]2)cc1
Second: CC(C)OC(=O)c1ccc(CSc2nnc(N)[nH]2)cc1
The inhibition of the first is lower: 47 to 53% for the first, 59 to 66% for the second.

First: Nc1nnc(SCC(=O)OCCOc2ccccc2)[nH]1
Second: Nc1nnc(SCCc2ccccc2)[nH]1
The inhibition of the first is higher: 47 to 56% for the first, 14 to 42% for the second.

`Cc1cccc2nc(C(=O)O)cn12` and `Cc1cc(C)n(-c2ccc(Cl)c(C(=O)O)n2)n1` cannot be ordered by inhibition: 38 to 58% for the first, 15 to 77% for the second.

First: CC(Sc1nnc(N)[nH]1)C(=O)OC1CCCCC1 (stereo not drawn)
Second: Nc1nnc(SCC(=O)OC2CCCCC2)[nH]1
The inhibition of the first is lower: 46 to 54% for the first, 60 to 68% for the second.

`C1CCc2nnc(-c3nnc4n3CCCCC4)n2CC1` and `O=c1cc(CN2CCCCCC2)occ1O` cannot be ordered by inhibition: 1 to 60% for the first, 32 to 44% for the second.

First: NCc1nc(-c2ccc(F)cc2)no1
Second: Nc1ccccc1-c1nc(-c2ccc(F)cc2)no1
The inhibition of the first is higher: 62 to 70% for the first, 1 to 44% for the second.

`Cc1ccc(C(=O)CSc2nnc(N)[nH]2)cc1` and `CCc1nnc(SCC(=O)c2ccc(Cl)cc2)[nH]1` cannot be ordered by inhibition: 17 to 52% for the first, 9 to 23% for the second.

`CCc1nnc(SCC(=O)c2ccccc2)[nH]1` and `CCc1nnc(SCC(=O)c2ccc(OC)cc2)[nH]1` cannot be ordered by inhibition: 1 to 40% for the first, 1 to 22% for the second.

`CCc1ccc(NC(=O)CSc2nnc[nH]2)cc1` and `COc1ccc(C(=O)CSc2nnc[nH]2)cc1C` cannot be ordered by inhibition: 18 to 60% for the first, 1 to 48% for the second.

`Cc1ccc(-c2ccc(C(=O)O)s2)cc1` and `Cc1ccc(S(=O)(=O)c2ccc(C(=O)O)s2)cc1` cannot be ordered by inhibition: 4 to 18% for the first, 10 to 67% for the second.

`O=C(O)c1cc(Br)c(Br)s1` and `O=C(O)c1ccc(-c2cc(Cl)ccc2Cl)s1` cannot be ordered by inhibition: 30 to 64% for the first, 1 to 80% for the second.

`Cc1c(C(=O)O)sc2ncn(CC3CCCO3)c(=O)c12` (stereo not drawn) and `C=CCn1cnc2sc(C(=O)O)c(C)c2c1=O` cannot be ordered by inhibition: 10 to 24% for the first, 8 to 20% for the second.

`Nc1n[nH]c(SCc2ccc(Br)cc2)n1` and `Nc1n[nH]c(SCc2ccccc2Cl)n1` cannot be ordered by inhibition: 28 to 36% for the first, 24 to 34% for the second.

`S=c1nc(-c2ccccn2)cc[nH]1` and `c1ccc(-c2cc[nH]n2)nc1` cannot be ordered by inhibition: 32 to 75% for the first, 2 to 52% for the second.

`COCc1nc(=O)c2c(C)c(C(=O)O)sc2[nH]1` and `COCCn1cnc2sc(C(=O)O)c(C)c2c1=O` cannot be ordered by inhibition: 2 to 48% for the first, 20 to 24% for the second.

`COc1ccc(C(=O)CSc2n[nH]c(N)n2)cc1` and `Cc1ccc(OCCCSc2n[nH]c(N)n2)cc1` cannot be ordered by inhibition: 32 to 58% for the first, 42 to 51% for the second.

`NNC(=O)c1ccc(-c2ccc(Cl)cc2)o1` and `O=C(O)c1ccc(CSc2ccc(Cl)cc2)o1` cannot be ordered by inhibition: 10 to 41% for the first, 20 to 28% for the second.

`Nc1nnc(SCCCOc2ccc(Cl)cc2)[nH]1` and `Nc1nnc(SCCOc2ccc(Cl)cc2)[nH]1` cannot be ordered by inhibition: 22 to 32% for the first, 31 to 32% for the second.

`Cc1[nH]nc(C(=O)O)c1-c1ccccc1` and `O=C(O)c1cnc2ccccc2c1O` cannot be ordered by inhibition: 2 to 37% for the first, 13 to 55% for the second.

Compared with `CC(C)(Oc1ccc(Cl)cc1)C(=O)NN`, `COc1ccc(OCc2ccc(C(=O)O)o2)cc1` is lower in inhibition: 42 to 46% for the first, 1 to 37% for the second.

`Nc1n[nH]c(SCC(=O)c2ccc([N+](=O)[O-])cc2)n1` and `Nc1nnc(SCc2ccc([N+](=O)[O-])cc2)[nH]1` cannot be ordered by inhibition: 19 to 53% for the first, 42 to 45% for the second.

`O=C(O)c1ccc(CS(=O)(=O)c2ccccc2)o1` and `O=C(O)c1ccc(S(=O)(=O)c2ccccc2)o1` cannot be ordered by inhibition: 16 to 27% for the first, 18 to 49% for the second.

`O=C(O)C1CCCN1C(=O)c1ccco1` (stereo not drawn) and `O=C(O)c1cnc(-c2cccc(Cl)c2)o1` cannot be ordered by inhibition: 7 to 9% for the first, 1 to 37% for the second.

`CCc1nnc(SCC(=O)c2ccc(C)cc2C)[nH]1` and `CCc1n[nH]c(SCC(=O)c2ccc(C)c(C)c2)n1` cannot be ordered by inhibition: 14 to 45% for the first, 5 to 38% for the second.

`O=C(O)c1ccc(S(=O)(=O)c2ccccc2)s1` and `Nc1ccncc1-c1ccc(C(=O)O)s1` cannot be ordered by inhibition: 29 to 65% for the first, 12 to 58% for the second.

Compared with `O=C1CCCN1c1ccc(S(=O)(=O)Nc2cccc3cccnc23)cc1`, `O=C(O)c1cnc2c(ccc3ccccc32)c1O` is higher in inhibition: 5 to 22% for the first, 22 to 43% for the second.

Compared with `O=C(O)c1cc(-c2cccnc2)on1`, `CSc1cc(C(=O)O)nc(-c2ccccn2)c1` is higher in inhibition: 29 to 33% for the first, 36 to 68% for the second.

First: Cc1ccc2nc(-c3ccccn3)c(C(=O)O)cc2c1
Second: O=C(O)c1cc(-c2ccccn2)nc2ccc(F)cc12
The inhibition of the first is lower: 1 to 13% for the first, 29 to 61% for the second.

`O=C(O)c1cc(-c2ccccn2)nc2ccccc12` and `CC(C)c1ccc2nc(-c3ccccn3)cc(C(=O)O)c2c1` cannot be ordered by inhibition: 37 to 55% for the first, 18 to 56% for the second.

`O=C(O)c1cccnc1-c1ncccc1C(=O)O` and `O=C(O)c1ccc(Cn2cnc3ccccc32)o1` cannot be ordered by inhibition: 13 to 49% for the first, 9 to 23% for the second.

Compared with `CCCOC(=O)CSc1nnc(N)[nH]1`, `CCOC(=O)C(C)Sc1nnc(N)[nH]1` (stereo not drawn) is higher in inhibition: 15 to 36% for the first, 36 to 55% for the second.

`Cc1c(C(=O)O)sc2ncn(C(C)C)c(=O)c12` and `C=C(C)Cn1cnc2sc(C(=O)O)c(C)c2c1=O` cannot be ordered by inhibition: 5 to 19% for the first, 8 to 33% for the second.

`O=C(O)c1ccc(-c2cc(Cl)ccc2Cl)o1` and `Cc1nc2ccccc2n1Cc1ccc(C(=O)O)o1` cannot be ordered by inhibition: 1 to 57% for the first, 10 to 21% for the second.

`O=C(O)c1ccc(COc2ccc3ccc(=O)oc3c2)o1` and `Cc1ccc(S(=O)(=O)Cc2ccc(C(=O)O)o2)cc1` cannot be ordered by inhibition: 14 to 21% for the first, 12 to 25% for the second.

`NC(=O)c1ccccc1N` and `Nc1ccc(C(=O)c2ccccc2)cc1N` cannot be ordered by inhibition: 1 to 33% for the first, 10 to 39% for the second.

First: CCCCCCSc1nnc(N)[nH]1
Second: Nc1nnc(SCC(=O)OC2CCCC2)[nH]1
The inhibition of the first is lower: 1 to 3% for the first, 53 to 59% for the second.

First: O=C(CSc1nnc(-c2ccco2)[nH]1)c1ccccc1
Second: Cc1nnc(SCC(=O)c2cccc3ccccc23)[nH]1
The inhibition of the first is lower: 17 to 22% for the first, 38 to 67% for the second.

`O=C(O)c1cscn1` and `O=C(O)C(Sc1nnc[nH]1)c1ccccc1` (stereo not drawn) cannot be ordered by inhibition: 35 to 41% for the first, 3 to 41% for the second.

`CC(=O)Nc1ccc(C(=O)CSc2nnc(C)[nH]2)cc1` and `COc1ccccc1NC(=O)CSc1nnc(C)[nH]1` cannot be ordered by inhibition: 1 to 39% for the first, 1 to 15% for the second.

`Cc1n[nH]c(SCC(=O)NCCc2ccccc2)n1` and `CCOC(=O)CSc1n[nH]c(-c2ccco2)n1` cannot be ordered by inhibition: 1 to 18% for the first, 1 to 51% for the second.

First: CC(C)N1CC(=O)C(c2nc3ccccc3[nH]2)=C1N
Second: c1ccc2[nH]c(C3CCCN3)nc2c1 (stereo not drawn)
The inhibition of the first is higher: 25 to 26% for the first, 6 to 23% for the second.

First: CC(C)CCNC(=O)c1ccc2[nH]c(=O)c(=O)[nH]c2c1
Second: O=c1[nH]c2cccc3c2n(c1=O)CCO3
The inhibition of the first is higher: 49 to 54% for the first, 24 to 32% for the second.

First: O=C(O)CC(Sc1nnc[nH]1)c1ccc(Cl)cc1 (stereo not drawn)
Second: Nc1nnc(SCC(=O)c2ccc(O)cc2O)[nH]1
The inhibition of the first is higher: 54 to 55% for the first, 2 to 19% for the second.

`Nc1[nH]n(-c2ccccc2)c(=O)c1C1=NCCCCC1` and `c1ccn2c(C3CCCNC3)nnc2c1` (stereo not drawn) cannot be ordered by inhibition: 2 to 35% for the first, 2 to 47% for the second.

`COc1ccc(O)c(C2=NNC(c3ccc(F)cc3)C2)c1` (stereo not drawn) and `CC(N)c1ncc(-c2ccc(F)cc2)o1` (stereo not drawn) cannot be ordered by inhibition: 26 to 48% for the first, 46 to 50% for the second.

Work on `CN(C)c1cccc(-c2ccc(C(=O)NN)cc2)c1` yielded an inhibition of 29 to 56%.
